For the experiment, the target named is G protein-activated inward rectifier potassium channel 2 (Homo sapiens) + G protein-activated inward rectifier potassium channel 1 (Homo sapiens) (UniProt P48051+P48549). Put plainly: GIRK1/2 channel opening, thallium influx – cell-based, minus mGlu8, HEK-293 hGIRK1/2, thallium flux, dose response (AID 623952). The conditions noted are these: HEK-293 hGIRK1/2, thallium flux FluoZin-2 fluorescence. Summed up: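 Material: HEK-293 cells stably carrying hGIRK1/2; also added: bicarbonate thallium stimulus at pH 7.4, glutamate at EC20; schedule: dye loading ~60 min room temperature, compound 4 min pre-stimulus; measured by: FluoZin-2 fluorescence thallium flux; measure: post-thallium F/F0 slope minus vehicle, four-parameter logistic fit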
G protein-activated inward rectifier potassium channel 2 (Homo sapiens) + G protein-activated inward rectifier potassium channel 1 (Homo sapiens), sequence (P48051 whole entry, looked up): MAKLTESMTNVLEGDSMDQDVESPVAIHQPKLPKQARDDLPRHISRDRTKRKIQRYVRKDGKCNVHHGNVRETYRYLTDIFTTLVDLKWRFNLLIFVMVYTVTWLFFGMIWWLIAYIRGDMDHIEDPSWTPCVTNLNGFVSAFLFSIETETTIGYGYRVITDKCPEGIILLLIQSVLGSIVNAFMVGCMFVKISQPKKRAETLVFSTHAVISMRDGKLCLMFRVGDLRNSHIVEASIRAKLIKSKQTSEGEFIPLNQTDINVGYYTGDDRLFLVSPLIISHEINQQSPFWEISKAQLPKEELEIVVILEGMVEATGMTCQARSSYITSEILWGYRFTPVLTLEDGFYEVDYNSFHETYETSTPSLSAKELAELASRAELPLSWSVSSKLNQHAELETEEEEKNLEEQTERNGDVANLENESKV
G protein-activated inward rectifier potassium channel 2 (Homo sapiens) + G protein-activated inward rectifier potassium channel 1 (Homo sapiens), sequence (P48549 whole entry, looked up): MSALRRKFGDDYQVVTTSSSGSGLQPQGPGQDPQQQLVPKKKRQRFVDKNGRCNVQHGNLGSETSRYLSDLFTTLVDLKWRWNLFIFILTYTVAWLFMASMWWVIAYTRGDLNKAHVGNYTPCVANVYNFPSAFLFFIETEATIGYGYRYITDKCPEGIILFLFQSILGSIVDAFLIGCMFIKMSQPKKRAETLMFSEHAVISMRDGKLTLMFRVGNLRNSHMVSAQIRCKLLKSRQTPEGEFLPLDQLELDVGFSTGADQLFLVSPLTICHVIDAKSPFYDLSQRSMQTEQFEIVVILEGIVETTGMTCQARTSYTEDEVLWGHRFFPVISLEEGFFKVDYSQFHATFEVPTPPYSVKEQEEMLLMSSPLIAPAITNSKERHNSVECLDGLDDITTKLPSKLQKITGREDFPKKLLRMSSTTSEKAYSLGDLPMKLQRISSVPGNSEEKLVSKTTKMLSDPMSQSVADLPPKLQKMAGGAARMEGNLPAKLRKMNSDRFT
The term EC50 denotes the concentration at which the effect is half-maximal. Turning to `Cc1ccc(-c2nnn(CC(=O)NC3CC4CCC3C4)n2)cc1` (centres undefined), the concentration for a half-maximal effect (EC50) was 700 nM.

With `CCOc1ccccc1Nc1nnc(Cc2ccccc2Cl)c(=O)[nH]1`, the EC50 is 250 nM.

Regarding `Cc1cc(NC(=O)Nc2ccccc2)n(-c2ccccc2)n1`, the 50% effective concentration (EC50) was 1690 nM.

`Cc1ccc(NC(=O)Cc2ccccc2Cl)cc1S(=O)(=O)N(C)C`: the half-maximal effective concentration (EC50) was 799 nM.

Values taken from PubChem BioAssay AID623952 (Vanderbilt High Throughput Screening Facility, 2012).
